# SKN-1 inh: inhibitors of C. elegans SKN-1; C. elegans VP596 Pgst-4::GFP/RFP ratio, acrylamide-induced, 24 h; inhibition, % at 21.8 µM; hit rate 0.49% among 360,000;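 active means interference check ratio from 0.5 to 1.5 plus GFP to RFP signal ratio inhibition reaching or exceeding a fixed threshold, cut at about 30% in these data, passing the limit was not always enough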
# MIN6 prolif: MIN6 beta-cell proliferation induction. MIN6 cells proliferation, ATPlite luminescence, 48 h; cells starved in 0.2% serum; 100% = growth in 10% serum. proliferation, % at 10 µM. hit rate 0.29% among 330,000. AID 2380;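 active means compounds whose signal lies at least 3.5 SD above the mean of all wells on their plate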;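 further: 0% = DMSO-treated cells in low-serum medium and 100% = 10% serum control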
# DAGLB inh: blocks human DAGLB lipase activity. HEK293T DAGLB membrane lysate, EnzChek fluorogenic substrate. Q8NCG7. hit rate 0.059% among 340,000. inhibition, % at 5.17 µM. AID 504411; in the data active means inhibition above about 34%;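 further: 0% = enzyme with vehicle and 100% = wells lacking enzyme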
# Target sequence (Q8NCG7 whole entry, looked up): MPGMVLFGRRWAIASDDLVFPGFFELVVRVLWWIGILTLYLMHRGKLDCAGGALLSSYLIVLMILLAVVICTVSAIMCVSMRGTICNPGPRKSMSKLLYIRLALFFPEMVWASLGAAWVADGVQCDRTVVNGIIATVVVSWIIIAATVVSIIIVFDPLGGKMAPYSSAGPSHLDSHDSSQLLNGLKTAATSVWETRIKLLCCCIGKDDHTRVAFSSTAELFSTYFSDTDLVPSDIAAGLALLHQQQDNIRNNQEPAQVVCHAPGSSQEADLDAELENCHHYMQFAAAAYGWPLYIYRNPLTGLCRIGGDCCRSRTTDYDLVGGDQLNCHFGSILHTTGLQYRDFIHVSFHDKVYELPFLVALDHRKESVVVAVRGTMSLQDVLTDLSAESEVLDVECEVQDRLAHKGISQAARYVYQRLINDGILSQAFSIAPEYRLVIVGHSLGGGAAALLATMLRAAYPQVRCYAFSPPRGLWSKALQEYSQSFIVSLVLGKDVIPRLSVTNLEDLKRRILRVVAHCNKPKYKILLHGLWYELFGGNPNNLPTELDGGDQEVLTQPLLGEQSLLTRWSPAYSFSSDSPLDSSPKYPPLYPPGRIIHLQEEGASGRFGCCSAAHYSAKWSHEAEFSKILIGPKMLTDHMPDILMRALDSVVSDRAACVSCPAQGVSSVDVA
# bovine MsrA act: activates bovine MsrA enzyme; purified bovine MsrA, absorbance read-out; activation, % at 10.6 µM; hit rate 0.3% among 360,000; AID 602163; in the data active means activation above about 7.5%;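 further: 0% = vehicle and 100% = reference activator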
# MsrA inh: bovine MsrA inhibition | AID 651718 | purified bovine MsrA, absorbance read-out | hit rate 0.75% among 360,000 | inhibition, % at 15.5 µM; in the data active means inhibition above about 4.5%;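 further: 0% = vehicle wells with enzyme and 100% = reference inhibitor wells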
# MT1-MMP act inh: inhibitors of human MT1-MMP activation; P50281; HT1080 RFP-PRO-GFP cells, GFP/RFP ratio fluorescence, overnight; percent of plate control window, DMSO zero; GFP/RFP ratio change, % at 20 µM; hit rate 0.061% among 360,000;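 active means GFP/RFP ratio change of at least 30% with cell ATP level not reduced by more than half and red fluorescence within 50% of control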
#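 Test system: HT1080 cells expressing an RFP-PRO-GFP fluorescent reporter construct / Compound dosing: single-point 20 µM compound, 1% DMSO / Schedule: cells overnight before dosing, compound overnight, 37 °C, 5% CO2 / Evaluation: GFP/RFP fluorescence ratio / Control set: DMSO and RFP-L50D-GFP cell wells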
# MsrA activ conf: confirmation of bovine methionine sulfoxide reductase A activators | activation, % at 10.6 µM | shares compounds with bovine MsrA act | purified bovine MsrA, absorbance read-out | hit rate 12% among 1,000; in the data active means activation above about 4%;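 further: enzyme coupled to thioredoxin and thioredoxin reductase with NADPH; 0% = vehicle wells and 100% = reference activator wells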
# * = called active by the depositor; . = no result shown. Hits are enriched below; roughly 1.8% of the tested compounds scored in any of these assays.
SMILES,SKN-1 inh,MIN6 prolif,DAGLB inh,bovine MsrA act,MsrA inh,MT1-MMP act inh,MsrA activ conf
O=C(O)CN1C(=O)NC2(CCCc3ccccc32)C1=O (stereo not drawn),19.6,-2.2,2.4,-1.2,0.6,2.9,.
COc1cc(C[C@@H]2C(=O)OC[C@H]2Cc2ccc(OC)c(OC)c2)ccc1O,1.4,-6.6,1.3,11.3*,0.4,17.7,-1.3
CCCCCCCC[n+]1cccc(C(=O)N(CC)CC)c1,-9.1,-1.1,1.9,17.6*,-0.2,0.4,-2.5
N#Cc1c(N)[nH]c(C(=O)c2ccccc2)c1-c1ccc(Br)cc1,.,.,.,.,0.6,.,.
COc1ccccc1CNC(=O)C(CCSC)NC(=O)C1CCC(C)CC1 (stereo not drawn),4.6,-2.2,-1.0,9.0*,0.5,-4.1,0.9
Cc1cc(C(F)(F)F)n2nc(C)c(-c3ccc(Cl)cc3)c2n1,12.5,0.0,-3.8,15.9*,-0.5,3.2,0.1
CCN(CC)S(=O)(=O)c1ccc(N2CCOCC2)c(NC(=O)c2cccc3ccccc23)c1,6.3,-2.0,-4.9,-3.8,0.8,1.5,.
OC(COc1ccc2ccccc2c1)Cn1ccnc1 (stereo not drawn),6.2,-1.7,2.8,8.1*,-1.3,5.1,-2.0
O=C(CCN1CCN(S(=O)(=O)c2ccc(Cl)cc2)CC1)Nc1ccccc1F,-3.1,-4.2,-2.2,-2.1,-0.7,-4.0,.
Cc1[nH]c(-c2ccc(F)cc2)cc1C(=O)N1CCN(c2ccc(Cl)cc2)CC1,3.3,-6.8,0.8,8.3*,-0.8,2.1,-0.6
Cc1ccc2nc(-c3ccc(C#N)cc3)c(Cc3cccc(F)c3)n2c1,.,.,.,.,0.1,.,.
COc1ccc(/C=N/Nc2nncn2N)cc1Br,-6.9,-0.2,0.2,24.7*,0.0,1.1,2.5
COc1ccc([N+](=O)[O-])cc1N(CC(O)CN(C)C)S(=O)(=O)c1ccccc1 (stereo not drawn),6.3,-0.9,0.3,-2.4,0.3,0.9,.
Cc1cccc(OC(=O)n2c(=S)oc3cc(Cl)ccc32)c1,6.8,.,3.5,9.8*,-0.2,7.7,0.9
N#Cc1cccnc1N1CCN(C(=O)COCC(=O)O)CC1,-2.8,-1.6,-6.4,-10.2,0.0,2.3,.
COCCNc1nnc(SCC(=O)NC(=O)c2ccccc2)s1,0.4,0.5,-1.7,-1.3,-0.2,-4.2,.
CCCC(=O)Nc1cc(C)c(NC(=O)Cc2ccccc2)cn1,.,-2.1,.,.,1.9,.,.
c1ccc(CNc2nc3ccccc3n3cnnc23)cc1,-7.7,10.5,1.6,-1.9,1.5,2.8,.
CCO[C@H]1OC(C(=O)NC2CC2)=C[C@@H](c2c[nH]c3ccccc23)[C@@H]1CCCO,9.0,-2.9,1.7,8.4*,-0.8,-1.0,-1.1
CCOc1cc(/C=N/Nc2nnc(C)n2N)ccc1OC(C)=O,5.8,-1.1,1.0,26.9*,0.2,5.1,0.8
O=C(NCc1ccccc1)Nc1cccn(Cc2ccccc2Cl)c1=O,-6.9,-5.3,-0.3,9.1*,1.9,-5.2,-1.6
O=C(Nc1ccc(F)cc1)Nc1ccc(N2CCOCC2)c2nonc12,11.3,1.3,20.7,-3.3,-0.4,3.7,.
NS(=O)(=O)c1ccc(NC(=O)/C=C/c2ccco2)cc1,7.4,1.0,-0.4,-9.8,4.5,-0.7,.
CC(C)CN(CCCNC(=O)CC1Oc2ccccc2NC1=O)CC(C)C (stereo not drawn),16.5,-1.0,0.0,8.6*,-0.7,4.7,-0.3
Cc1ccc(S(=O)(=O)N2CCN(C(=O)COC(=O)COc3ccccc3)CC2)cc1,5.4,0.2,-2.1,9.9*,0.3,-2.5,-3.7
SMILES,SKN-1 inh,MIN6 prolif,DAGLB inh,bovine MsrA act,MsrA inh,MT1-MMP act inh,MsrA activ conf
Cc1[nH]c2ccccc2c1Cc1n[nH]c(=S)n1C,9.4,-1.7,0.4,4.2,0.0,2.6,.
Cc1cccc(NS(=O)(=O)c2ccc(C(=O)NCC(c3ccco3)N3CCCCC3)cc2)c1C (stereo not drawn),11.1,-1.3,-1.1,0.6,-1.8,1.0,.
N#Cc1cn(CC(=O)N2CCCc3ccccc32)c2ccccc12,6.3,-0.1,-2.9,8.1*,0.6,-2.5,0.6
CCOC(=O)CC1(C)c2nc(NC(C)=O)sc2Cc2sc(NC(C)=O)nc21,0.5,.,.,-3.9,1.6,4.5,.
O=C(O)c1ccccc1C(=O)Nc1n[nH]c(=S)s1,16.3,0.9,-2.7,8.7*,0.9,3.1,1.5
COC(=O)c1ccc(NC(=O)[C@H](C)NC(N)=O)cc1,-1.8,-1.4,0.0,22.6*,0.5,3.6,-1.2
CCCN(CCC)c1cc(=O)nc2ccccn12,.,.,.,.,0.2,.,.
O=C(OCC(O)COc1ccccc1)c1ccc([N+](=O)[O-])cc1 (stereo not drawn),-9.5,4.2,-9.9,-0.9,1.4,1.9,.
CCCCN(C)CCCNC(=O)C1(O)c2ccccc2NC(=O)N1c1ccc(Cl)cc1 (stereo not drawn),1.6,0.6,0.0,-2.4,1.7,0.6,.
COc1ccc(N2CC(NC(=O)c3ccc4ccccc4c3)CC2=O)cc1OC (stereo not drawn),8.3,-3.1,0.7,10.9*,-0.7,2.6,-0.9
CC(=O)N1CCOC12CCN(Cc1ccccc1)CC2,9.4,.,-0.2,8.2*,-0.3,-2.9,-2.7
CC1CCN(S(=O)(=O)c2ccc(NC(=O)C3CCN(C(=O)c4ccco4)CC3)cc2)CC1,9.6,-0.4,1.8,-1.8,0.1,-2.9,.
N#CCCN(Cc1cccnc1)C(=O)Nc1ccc(Cl)c(Cl)c1,-10.5,1.1,0.8,9.1*,1.4,2.4,-2.2
Cc1cc(N2CCN(C(=O)OC(C)(C)C)C[C@H]2C)ccc1N1C[C@@H](C)O[C@@H](C)C1,.,.,.,.,1.4,.,.
CCOC(=O)c1cccc(NC(=O)c2cnc3ccccc3n2)c1,-1.1,-1.6,-7.0,12.8*,-1.1,15.4,-0.7
Cc1nn(CC(=O)NCCCN2CCOCC2)c(C)c1[N+](=O)[O-],-1.5,-2.3,-1.7,14.4*,0.7,1.9,2.6
O=S(=O)([N-]c1nc2ccccc2nc1-[n+]1ccccc1)c1ccc(F)cc1,2.7,1.5,-1.3,-10.7,1.8,-5.5,.
O=C(NCc1cccnc1)C(=O)NCC1OCCN1S(=O)(=O)c1ccc(F)cc1 (stereo not drawn),2.0,-0.5,-0.7,8.4*,-0.8,-1.8,1.5
NC(=O)/C(=C/c1ccc2c(c1)OCO2)NC(=O)c1ccco1,4.4,0.7,-0.5,-3.3,2.6,-0.6,.
COc1cccc(-c2cc3nc(NCCN4CCCC4)n(C)c(=O)c3s2)c1,6.5,.,.,12.5*,1.8,0.7,0.5
Cc1ccccc1-c1noc(CCC(=O)NCc2ccco2)n1,0.8,-1.9,-3.0,11.9*,-1.3,-0.6,-2.3

# Assay outcomes deposited in PubChem BioAssay by several laboratories.
